Laboratory results reported in PubChem BioAssay AID504338 (NMMLSC, 2011).
Active and inactive are the calls of the source.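 Rule for the calls: active = GFP response vs DMSO above 150% with enough events counted; inconclusive = fewer than 70 events counted for a yeast strain; inactive = the rest.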

Experiment: yeast TOR reporter LAP4-GFP retest – cell-based, third cherry pick, flow cytometry, confirmation (AID 504338);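 note: ratio to plate DMSO wells so 100% equals DMSO level rather than 0%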
Details: S. cerevisiae LAP4-GFP strain, 3 h, at 10 µM, stronger effect = higher value
In short: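 material = yeast LAP4-GFP strain | medium = synthetic complete growth medium for yeast | doses = 10 µM, one concentration | schedule = compound exposure for 3 h at 30 °C | signal = flow cytometric GFP fluorescence | read-out basis = percent of mean DMSO-control median fluorescence | control set = rapamycin 400 ng/mL as positive control, DMSO wells as reference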

Compound | GFP response vs DMSO
Oc1c(Br)cc(Br)c2cccnc12 | 257% (active)
Nc1cc(C(=O)O)c(N)c2c1C(=O)c1ccccc1C2=O | 106% (inactive)
CCOC(=O)CS(=O)(=O)c1nc(-c2ccccc2)cc(C(F)(F)F)n1 | 182% (active)
OCc1ccc(O)c2ncccc12 | 101% (inactive)
OCCNc1ncnc2ccc(Br)cc12 | 98.6% (inactive)
CCN(CC)C(=O)Oc1cc(=O)n(C)c2ccccc12 | 101% (inactive)
Cn1cccc1C(=O)Nc1nc(-c2ccccn2)cs1 | 114% (inactive)
O=C(O)CCCCCNc1ncnc2ccc(Br)cc12 | 104% (inactive)
OCCN1CCN(c2ncnc3ccc(Br)cc23)CC1 | 104% (inactive)
Nc1[nH]c(=O)nc(Nc2ccccc2)c1N=O | 104% (inactive)
COc1ccc(Nc2nc(NN)nc(C)c2[N+](=O)[O-])cc1 | 100% (inactive)
COc1ccccc1-c1cc(C(F)(F)F)nc(S(C)(=O)=O)n1 | 128% (inactive)
CC(=O)C(Cl)C(=O)Nc1ccccc1 (centres undefined) | 124% (inactive)
C=CCNc1nc(N)c([N+](=O)[O-])c(Nc2ccccc2OC)n1 | 100% (inactive)
CN1CCN(C(=O)c2cc(COc3ccc(F)cc3Cl)on2)CC1c1ccccc1 (centres undefined) | 103% (inactive)
COc1cccc2c(Cl)c(CCCl)c(C)nc12 | 104% (inactive)
COc1ccc(OC)c(Nc2nc(NCCC(C)C)nc(N)c2[N+](=O)[O-])c1 | 103% (inactive)
COc1cc(=O)n(C)c2c(O)cccc12 | 101% (inactive)
CCN(CC)C(=O)Oc1ccnc2cc(Cl)ccc12 | 101% (inactive)
NC(=O)c1ccnc2c(O)cccc12 | 101% (inactive)

Compound | GFP response vs DMSO
CC(=O)NCCOc1cccc2cccnc12 | 107% (inactive)
COc1ccc(NC(=O)O/N=C2/CCCc3ccc(OC)cc32)cc1 | 107% (inactive)
O=C(O)c1ccccc1-c1ccccc1C(=O)Nc1ccc(-c2nc3cc(Cl)ccc3o2)cc1 | 104% (inactive)
C=CCNc1nc(N)c([N+](=O)[O-])c(Nc2cccc(Cl)c2)n1 | 104% (inactive)
Nc1ncnc(Nc2cc(Cl)cc(Cl)c2)c1[N+](=O)[O-] | 101% (inactive)
CCCCC(=O)NCCc1cc2c(OC)ccc(OC)c2[nH]c1=O | 108% (inactive)
O=C1c2ccccc2C(=O)c2c1cccc2N(CCO)CCO | 100% (inactive)
CCC(C)Nc1nc(N)c([N+](=O)[O-])c(Nc2cc(OC)ccc2OC)n1 (centres undefined) | 101% (inactive)
CC1=CN2C(=N)/C(=C/c3ccc([N+](=O)[O-])o3)C(=O)N=C2S1 | 3330% (active)
Cc1nc(Nc2ccc(Cl)cc2)c(C#N)c(=O)[nH]1 | 107% (inactive)
C=CCNc1ncnc2ccc(Br)cc12 | 106% (inactive)
Cc1ccc2c(Cl)cc(Cl)c(OCC(=O)O)c2n1 | 100% (inactive)
CCCC(=O)Nn1cnc2c(c1=O)C1(CCCCC1)Cc1ccccc1-2 | 103% (inactive)
CS(=O)(=O)Oc1ccc(Br)c2cccnc12 | 104% (inactive)
Cc1cccc(C)c1Nc1ncnc(N)c1[N+](=O)[O-] | 101% (inactive)
Cc1cccc(N/C=C/C(=O)c2ccc(Cl)cc2)c1 | 110% (inactive)
Cc1ccc(Nc2cc(=O)[nH]c(=O)[nH]2)cc1Cl | 103% (inactive)
NC(=O)COc1cccc2cccnc12 | 103% (inactive)
Cc1ccc2c(C)ccc(O)c2n1 | 101% (inactive)
